From ChEMBL document CHEMBL3393025, “Discovery of dual leucine zipper kinase (DLK, MAP3K12) inhibitors with activity in neurodegeneration models” (J Med Chem, 2015) come the findings set out here.

A short description of series [1]: Half life in dog at 1 mg/kg, iv and 5 mg/kg, po. The class given is ADME, organism-based, Canis lupus familiaris. Particulars: in vivo. In a few lines:
(§1)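 Single-compound PK. Intravenous dose 1 mg/kg given as a 60% PEG solution. Oral dose 5 mg/kg given as an aqueous suspension in 1% methylcellulose. Plasma clearance, steady-state volume of distribution, half-life and oral bioavailability were determined from these doses.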

Series [2] can be described thus: Half life in cynomolgus monkey at 1 mg/kg, iv and 5 mg/kg, po. The class given is ADME, organism-based, Macaca fascicularis. The following applies: in vivo. The method, boiled down: as §1
For series [3], the target named is T1, Dual specificity mitogen-activated protein kinase kinase 4 (Homo sapiens, UniProt P45985).
T1 sequence (P45985 whole entry): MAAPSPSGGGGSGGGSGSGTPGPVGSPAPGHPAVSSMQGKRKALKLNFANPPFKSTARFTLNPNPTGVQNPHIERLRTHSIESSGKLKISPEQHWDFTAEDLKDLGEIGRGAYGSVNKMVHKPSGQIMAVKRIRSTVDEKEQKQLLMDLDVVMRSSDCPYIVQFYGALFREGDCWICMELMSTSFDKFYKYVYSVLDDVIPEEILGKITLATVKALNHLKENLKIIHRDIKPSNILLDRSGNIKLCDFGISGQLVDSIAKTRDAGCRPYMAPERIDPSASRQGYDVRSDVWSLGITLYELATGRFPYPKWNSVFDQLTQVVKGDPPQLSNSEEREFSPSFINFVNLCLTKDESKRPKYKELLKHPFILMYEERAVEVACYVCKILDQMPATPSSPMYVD
Put plainly: Inhibition of MKK4 (unknown origin).

Series [4] can be described thus: (§2) Neuroprotective activity in E14.5 rat embryo DRG neurons. The class given is functional. Particulars: drg neuron. In a few lines: (§3)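 DRG neurons freshly dissected from E14.5 rat embryos, plated at 1200−2000 cells/well on an astrocyte monolayer in DMEM/F12 with N3 supplement, 0.18% glucose and 25 ng/mL NGF. 200 μM uridine and 100 μM 5-fluorodeoxyuridine added next day. Cultured 4 days before axon degeneration assay. IC50 reported.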

The subject of series [5] is DRG neuron. The description is as §2. The class given is functional. The method, boiled down:
as §3

A short description of series [6]: Oral bioavailability in rat at 5 mg/kg. The class given is ADME, organism-based. The following applies: in vivo. In a few lines:
as §1

Series [7] can be described thus: Oral bioavailability in mouse at 5 mg/kg. The class given is ADME, organism-based. The following applies: in vivo. The method, boiled down:
as §1

Series [8] deals with Mitogen-activated protein kinase kinase kinase 11 (Homo sapiens, UniProt Q16584). Put plainly: Inhibition of MLK3 (unknown origin).
Series [9] in a line: Plasma clearance in dog at 1 mg/kg, iv and 5 mg/kg, po. The class given is ADME, organism-based, Canis lupus familiaris. The method, boiled down: as §1
Series [10] has as its target Mitogen-activated protein kinase 10 (Homo sapiens, UniProt P53779). Put plainly: Inhibition of JNK3 (unknown origin).
Series [11] concerns T2, Receptor-type tyrosine-protein kinase FLT3 (Homo sapiens), P36888 [D835Y].
T2 sequence (whole entry): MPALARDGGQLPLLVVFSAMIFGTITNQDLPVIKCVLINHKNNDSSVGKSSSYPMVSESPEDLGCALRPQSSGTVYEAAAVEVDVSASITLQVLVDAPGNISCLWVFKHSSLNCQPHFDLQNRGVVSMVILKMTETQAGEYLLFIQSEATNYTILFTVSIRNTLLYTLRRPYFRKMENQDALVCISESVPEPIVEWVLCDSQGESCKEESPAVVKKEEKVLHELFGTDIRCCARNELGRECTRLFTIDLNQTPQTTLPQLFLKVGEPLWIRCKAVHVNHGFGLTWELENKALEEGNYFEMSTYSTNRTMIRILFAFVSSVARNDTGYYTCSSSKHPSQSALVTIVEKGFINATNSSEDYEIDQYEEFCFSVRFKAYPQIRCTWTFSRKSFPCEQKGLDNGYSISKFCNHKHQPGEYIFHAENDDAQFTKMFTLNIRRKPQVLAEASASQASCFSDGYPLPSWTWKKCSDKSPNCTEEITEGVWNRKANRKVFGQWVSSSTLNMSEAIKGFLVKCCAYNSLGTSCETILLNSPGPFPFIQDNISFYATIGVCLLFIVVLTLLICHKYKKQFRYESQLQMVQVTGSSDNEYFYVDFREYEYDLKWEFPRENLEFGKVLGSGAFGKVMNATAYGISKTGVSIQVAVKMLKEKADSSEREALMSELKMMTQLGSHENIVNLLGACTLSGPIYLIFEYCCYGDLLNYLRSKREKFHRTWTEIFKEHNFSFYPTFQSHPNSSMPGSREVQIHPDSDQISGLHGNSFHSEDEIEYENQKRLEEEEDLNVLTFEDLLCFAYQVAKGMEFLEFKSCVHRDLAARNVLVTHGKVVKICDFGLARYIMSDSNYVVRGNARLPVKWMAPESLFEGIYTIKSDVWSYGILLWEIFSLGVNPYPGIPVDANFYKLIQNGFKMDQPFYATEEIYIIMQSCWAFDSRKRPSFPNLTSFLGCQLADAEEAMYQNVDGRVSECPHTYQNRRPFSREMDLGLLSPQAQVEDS
Put plainly: Inhibition of Flt3 D835Y mutant (unknown origin) at 0.1 uM. In a few lines: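 Kinase selectivity panel of 298 kinases, test compound at 0.1 μM, percent inhibition reported.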

Series [12] in a line: Plasma clearance in rat at 1 mg/kg, iv and 5 mg/kg, po. Type of series: ADME, organism-based. In a few lines:
as §1

Series [13] is described as follows: Oral bioavailability in dog at 5 mg/kg. The class given is ADME, organism-based, Canis lupus familiaris. The following applies: in vivo. The method, boiled down:
as §1

For series [14], the system named is Mus musculus. The series can be described thus: Neuroprotective activity against C57Bl/6 mouse Parkinson's disease model assessed as reduction of MPTP-induced increase in phosphorylated c-Jun level in substantia nigra at 37.5 to 75 mg/kg, po administered 30 mins prior to MPTP challenge followed by 2nd dosing after 12 and 24 hrs measured 1 hr post last dose by ELISA relative to vehicle-treated control. The class given is functional, organism-based.

The target in series [15] is T3, Dual specificity mitogen-activated protein kinase kinase 7 (Homo sapiens, UniProt O14733).
T3 sequence (O14733 whole entry): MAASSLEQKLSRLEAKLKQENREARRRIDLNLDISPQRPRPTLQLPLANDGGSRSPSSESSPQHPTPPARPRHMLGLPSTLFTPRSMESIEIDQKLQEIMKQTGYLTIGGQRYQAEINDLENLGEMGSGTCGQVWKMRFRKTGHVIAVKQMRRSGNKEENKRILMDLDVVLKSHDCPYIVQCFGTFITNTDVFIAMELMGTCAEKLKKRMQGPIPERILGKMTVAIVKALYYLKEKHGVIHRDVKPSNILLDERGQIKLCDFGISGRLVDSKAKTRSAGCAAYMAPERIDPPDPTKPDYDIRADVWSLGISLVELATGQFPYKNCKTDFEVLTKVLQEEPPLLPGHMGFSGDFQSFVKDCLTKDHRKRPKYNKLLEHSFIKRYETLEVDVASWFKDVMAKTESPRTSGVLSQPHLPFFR
Put plainly: Inhibition of MKK7 (unknown origin).

For series [16], the target named is Mitogen-activated protein kinase kinase kinase 9 (Homo sapiens, UniProt P80192). Put plainly: Inhibition of MLK1 (unknown origin).

Active and inactive are the calls of the source. The rule behind the calls is not given here.

Chain of Mitogen-activated protein kinase 10 (P53779 whole entry): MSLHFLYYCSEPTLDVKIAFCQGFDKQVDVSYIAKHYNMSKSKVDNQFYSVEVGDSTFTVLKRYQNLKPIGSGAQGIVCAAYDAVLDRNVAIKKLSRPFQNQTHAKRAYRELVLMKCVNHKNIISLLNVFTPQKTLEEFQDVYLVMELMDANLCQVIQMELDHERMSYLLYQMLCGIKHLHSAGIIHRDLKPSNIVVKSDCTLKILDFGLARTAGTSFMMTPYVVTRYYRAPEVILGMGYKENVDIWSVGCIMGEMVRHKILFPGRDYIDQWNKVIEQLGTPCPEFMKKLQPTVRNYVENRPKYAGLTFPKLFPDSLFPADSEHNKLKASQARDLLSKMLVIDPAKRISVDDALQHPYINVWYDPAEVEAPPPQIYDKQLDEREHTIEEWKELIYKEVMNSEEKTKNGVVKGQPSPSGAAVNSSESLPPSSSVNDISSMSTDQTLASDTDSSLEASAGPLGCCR
Chain of Mitogen-activated protein kinase kinase kinase 11 (Q16584 whole entry): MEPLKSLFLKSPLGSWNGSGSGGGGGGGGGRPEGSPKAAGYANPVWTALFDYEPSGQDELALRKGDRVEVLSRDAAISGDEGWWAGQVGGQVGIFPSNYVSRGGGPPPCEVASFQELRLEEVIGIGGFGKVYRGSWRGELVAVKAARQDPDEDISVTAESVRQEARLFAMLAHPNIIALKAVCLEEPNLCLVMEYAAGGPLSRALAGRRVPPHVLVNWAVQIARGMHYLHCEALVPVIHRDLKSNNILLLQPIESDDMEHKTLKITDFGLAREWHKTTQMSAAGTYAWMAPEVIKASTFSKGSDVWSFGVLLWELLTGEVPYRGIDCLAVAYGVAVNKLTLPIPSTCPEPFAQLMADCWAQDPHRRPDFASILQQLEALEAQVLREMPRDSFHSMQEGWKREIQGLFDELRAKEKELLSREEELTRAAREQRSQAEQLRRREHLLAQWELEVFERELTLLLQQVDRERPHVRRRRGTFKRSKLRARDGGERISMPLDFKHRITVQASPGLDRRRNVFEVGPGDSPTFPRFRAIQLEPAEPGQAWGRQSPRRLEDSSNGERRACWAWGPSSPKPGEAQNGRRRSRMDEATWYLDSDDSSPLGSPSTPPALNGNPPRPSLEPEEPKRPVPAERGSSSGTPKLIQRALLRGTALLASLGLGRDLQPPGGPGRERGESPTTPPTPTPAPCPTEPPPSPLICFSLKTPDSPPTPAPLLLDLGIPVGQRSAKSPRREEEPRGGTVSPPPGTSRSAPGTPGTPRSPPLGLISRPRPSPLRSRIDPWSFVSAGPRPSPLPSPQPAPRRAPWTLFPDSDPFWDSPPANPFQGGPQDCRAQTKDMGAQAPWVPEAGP
Chain of Mitogen-activated protein kinase kinase kinase 9 (P80192 whole entry): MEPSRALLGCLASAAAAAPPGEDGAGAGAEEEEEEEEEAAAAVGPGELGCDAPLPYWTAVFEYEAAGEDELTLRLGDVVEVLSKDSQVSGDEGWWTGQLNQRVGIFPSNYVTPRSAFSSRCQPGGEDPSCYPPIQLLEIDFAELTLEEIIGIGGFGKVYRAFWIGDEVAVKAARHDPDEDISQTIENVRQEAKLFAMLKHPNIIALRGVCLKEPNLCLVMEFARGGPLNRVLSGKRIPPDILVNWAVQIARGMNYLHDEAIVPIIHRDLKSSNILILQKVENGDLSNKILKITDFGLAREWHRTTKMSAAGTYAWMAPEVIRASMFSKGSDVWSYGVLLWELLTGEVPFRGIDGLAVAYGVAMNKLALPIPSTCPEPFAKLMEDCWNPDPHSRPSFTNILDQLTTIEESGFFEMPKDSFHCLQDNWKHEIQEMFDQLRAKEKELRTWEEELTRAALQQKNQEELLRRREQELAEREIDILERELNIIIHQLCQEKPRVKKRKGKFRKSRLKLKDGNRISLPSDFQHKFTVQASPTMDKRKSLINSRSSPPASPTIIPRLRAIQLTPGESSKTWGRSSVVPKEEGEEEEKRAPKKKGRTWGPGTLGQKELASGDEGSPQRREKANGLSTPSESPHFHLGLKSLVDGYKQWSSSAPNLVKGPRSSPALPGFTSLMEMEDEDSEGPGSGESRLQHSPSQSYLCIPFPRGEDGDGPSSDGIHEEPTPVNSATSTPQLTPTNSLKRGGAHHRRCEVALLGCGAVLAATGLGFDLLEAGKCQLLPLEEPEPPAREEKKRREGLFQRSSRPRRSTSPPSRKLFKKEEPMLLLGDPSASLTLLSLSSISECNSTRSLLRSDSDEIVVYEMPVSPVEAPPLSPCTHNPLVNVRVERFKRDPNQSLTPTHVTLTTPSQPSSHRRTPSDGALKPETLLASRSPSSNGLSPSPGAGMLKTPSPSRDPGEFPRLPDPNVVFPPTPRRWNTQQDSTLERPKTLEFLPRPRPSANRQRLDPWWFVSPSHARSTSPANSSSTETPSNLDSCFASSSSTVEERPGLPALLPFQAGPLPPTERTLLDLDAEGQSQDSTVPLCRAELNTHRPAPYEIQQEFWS

Take `N#Cc1ccnc(Nc2cc(C3CCN(C4COC4)CC3)cc(N3CCC(F)(F)C3)n2)c1`: the half-life (in general, how long it takes for the measured level to halve) in series [1] was 4 h; in series [2] it was 2.4 h. Also, the IC50 (as a rule, the midpoint of a concentration-inhibition curve) in [3] was greater than 5000 nM; in [4] it was 107 nM; in [8] it was 602 nM; in [10], 364 nM; in series [15], greater than 5000 nM; in series [16], 67.8 nM. For the same molecule, in series [5], the Activity result is “Dose-dependent effect”. In addition, the bioavailability (in general, the share of a dose that reaches the circulation, judged against a reference dose that is usually intravenous) was determined as 63% in [6], 45% in series [7] and 32% in [13]. The clearance in series [9] stood at 41 mL/min/kg; in series [12], 30 mL/min/kg. For the same molecule, in [11], the inhibition – broadly, the relative decrease from the control value, in per cent – is greater than 80%. Also, in [14], the outcome was Active.
